Compound activity as filed in PubChem.
APJ antagonist: blocks the human apelin receptor APJ. P35414. CHO-K1 APJ beta-arrestin complementation, luminescence. inhibition, % at 20 µM. actives 0.32% (n = 330,000). AID 2521;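 active = inhibition above about 40% at 20 µM, limit read from the data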;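 note: cells challenged with 10 nM apelin-13 agonist together with compound; plate controls were apelin-13 plus DMSO wells for no effect and DMSO wells lacking apelin-13 for full effect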
CXCR6 inh: blocks human CXCR6 beta-arrestin recruitment | O00574 | CHO-K1 PathHunter CXCR6 beta-arrestin, luminescence | inhibition, % at 20 µM | actives 0.36% (n = 360,000) | AID 602244; in the data active = inhibition above about 34%, passing the limit was not always enough;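 note: antagonist mode with CXCL16 agonist at 10 nM final; 0% = 10 nM CXCL16 with DMSO and 100% = unstimulated wells without agonist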
FXN GAA850 act: frataxin GAA850 promoter activation. AID 540364. HEK293 lucGAA850 FXN promoter luciferase reporter, 24 h; percent of 10 µM SAHA response. actives 0.56% (n = 360,000). activation, % at 6 µM;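 active = activation above the average of all compounds screened plus 3 SD, cutoff fixed separately per campaign, cut at about 7.5% in these data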;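 note: 0% = DMSO wells and 100% = 10 µM SAHA wells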
CCR6 antag: blocks CCL20-driven beta-arrestin recruitment at human CCR6. P51684. CHO-K1 CCR6 PathHunter beta-arrestin, luminescence, CCL20-stimulated. inhibition, % at 20 µM. actives 0.49% (n = 340,000);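 active = compounds whose inhibition of the agonist-driven luminescence signal at 20 µM reaches about 50%, limit read from the data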;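 note: cells stimulated with CCL20 at 14 nM final; plate controls were DMSO with CCL20 for no effect and DMSO without agonist for full effect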
EBI2 block: antagonists of human EBI2 receptor | P32249 | EBI2 beta-arrestin recruitment, luminescence, 7a,25-OHC stimulated | inhibition, % at 5 µM | actives 0.81% (n = 360,000); in the data active = inhibition above about 38%;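 note: enzyme fragment complementation signal reports receptor beta-arrestin coupling in cells; 0% = agonist plus DMSO wells and 100% = wells without agonist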
Target sequence (P32249 whole entry, looked up, the tested form may be a part): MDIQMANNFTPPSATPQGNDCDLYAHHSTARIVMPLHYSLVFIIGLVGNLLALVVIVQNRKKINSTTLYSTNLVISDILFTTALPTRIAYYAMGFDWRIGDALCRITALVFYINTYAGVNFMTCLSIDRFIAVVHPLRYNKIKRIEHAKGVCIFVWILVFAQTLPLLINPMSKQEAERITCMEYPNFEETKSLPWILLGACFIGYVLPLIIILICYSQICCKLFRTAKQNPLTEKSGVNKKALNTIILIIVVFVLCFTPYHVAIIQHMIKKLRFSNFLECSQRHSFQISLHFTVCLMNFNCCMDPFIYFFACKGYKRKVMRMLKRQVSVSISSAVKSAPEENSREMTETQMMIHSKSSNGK
APJ ag: agonists of human APJ apelin receptor | P35414 | activation, % at 20 µM | actives 0.11% (n = 330,000) | CHO-K1 APJ PathHunter beta-arrestin, luminescence; 0% DMSO wells, 100% apelin;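 active = activation more than six SD over the plate average, tested at 20 µM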;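 note: 0% = DMSO alone and 100% = apelin-13 at 10 nM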
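Material: engineered CHO-K1 APJ arrestin reporter cells; amount: 1000 CHO-K1 reporter cells seeded per well; incubation: compound stimulation 90 min at 25 °C, detection 60 min; signal: luminescent beta-gal fragment complementation, chemiluminescent substrate; read-out basis: APJ agonist activity; controls: DMSO-only wells as negative, 10 nM Apelin-13 as positive control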
APJ antag confirm: confirmation of human APJ apelin receptor antagonists; inhibition, % at 20 µM; actives 66% (n = 950); shares compounds with APJ antagonist; APJ beta-arrestin recruitment, luminescence, antagonist mode; in the data active = inhibition above about 50%
* hit, by the source's call; . = not tested or not shown. Shown are actives, neighbours in structure and some others; about 2% of the full set was active somewhere.

SMILES	APJ antagonist	CXCR6 inh	FXN GAA850 act	CCR6 antag	EBI2 block	APJ ag	APJ antag confirm
C=CCN1C(=O)/C(=C\C=C2\N(C)c3ccccc3C2(C)C)SC1=S	57*	30	0	71*	38	-7	82*
CN1C[C@H]2CON(C)[C@H]2C[C@H]1c1cccc(-c2ccccc2)c1	.	3	-1	8	2	.	.
CC(C)c1ccc(NC2CCCN(C(=O)c3cccs3)C2)cc1 (centres undefined)	9	-7	1	12	-6	-2	.
COC(=O)CS(=O)(=O)c1nnc([C@H](Cc2ccccc2)NC(=O)OC(C)(C)C)o1	48*	56*	15*	77*	-2	-4	73*
CCOc1ccc(N=C2C(=O)Nc3ccc(C)c(Br)c32)cc1	79*	73*	0	102*	11	-15	146*
CCOC(=O)C1=CCN(S(=O)(=O)c2ccccc2Br)C1c1cccc(Cl)c1 (centres undefined)	.	5	.	.	28	.	.
O=C1ON=C(c2ccccc2)/C1=C/c1ccccc1	5	-2	0	8	-5	4	.
CCOC(=O)C1(C)CCCN(C(=O)c2ccc(OC(F)F)cc2)C1 (centres undefined)	.	-3	1	.	-6	.	.
COc1ccc(C=C2C(=O)c3ccccc3C2=O)cc1O	45*	32	3	43	4	-8	59*
COc1ccc(CC(=O)OC(C)C(=O)NCc2ccc3c(c2)OCO3)cc1OC (centres undefined)	41*	-10	0	2	-2	-1	1
CCCn1nc(C(=O)Nc2cccc(S(=O)(=O)N(C)c3ccccc3)c2)c2ccccc2c1=O	-1	0	-1	15	12	-5	.
COc1ccc2c(c1)C(=O)[C@@H](O)[C@H](c1ccc(OC)c(Br)c1)O2	40*	26	-1	59*	9	-20	80*
CCN(CC)c1c([N+](=O)[O-])c(=O)n(C)c2ccccc12	8	-6	3	16	0	-1	.
CCOC(=O)C1(Cc2ccc(OC)cc2)CCN(C(=O)c2cc(C)on2)CC1	-8	-1	2	0	5	10	.
COc1cc(/C=C2/SC(=S)N(Cc3ccccc3)C2=O)ccc1O	47*	36	1	59*	24	-10	103*
CC(=O)Nc1ccc(Cc2ccc3[nH]c(=O)cc(C)c3c2)cc1	44*	.	.	.	.	-3	9
Cc1ccc(/C=C/C(=O)N2CCc3ccccc3C2)cc1	-3	0	0	6	40	-2	.
Cc1nsc(Nc2ccc([N+](=O)[O-])cc2)c1C#N	71*	50*	0	56*	23	-8	88*
Cc1ccc(S(=O)(=O)N2CC(O)C2)cc1	-9	-10	1	-6	-5	10	.
COc1cccc(CN2CCN(C(=O)c3cccc4ccccc34)CC2)c1OC	-12	-4	0	10	5	-4	.
COc1ccc2c(c1)c1nc3n(c(=O)c1n2CC(=O)Nc1ccccc1)CCCS3	-20	5	-1	-3	25	8	.
Cc1nc(C)n(CCNC(=O)c2ccco2)n1	2	4	2	4	-5	-4	.
c1ccc(NNC2=NCCS2)cc1	46*	34	3	41	39	-12	43
COc1cc(/C=C2\SC(=S)N(NC(=O)c3ccc(O)c(OC)c3)C2=O)ccc1O	61*	43*	1	57*	21	-10	99*
CCC(=O)N1CCN(c2ccccc2NC(=O)COc2ccccc2Cl)CC1	52*	43*	-4	51*	27	-9	61*
CC(C)c1cc(C(=O)N2CCN(C(c3ccccc3)c3ccccc3)CC2)no1	-3	22	1	10	20	-2	.
CC1=C/C(=C(/c2cc(C)c(O)c(Br)c2)c2ccccc2S(=O)(=O)O)C=C(Br)C1=O	46*	43*	1	64*	16	-11	86*
O=[N+]([O-])c1cccc(N/N=C/c2cc([N+](=O)[O-])ccc2O)c1	46*	22	1	46	15	-6	49
